How the values were obtained:
WI-38 VA13 = assay: Cytotoxicity against human VA-13 cells by WST-8 assay; format: functional, cell-based
In short: (§1)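 Growth inhibition of WI-38, VA-13 and HepG2 cells, with Taxol and ADM as positive controls; IC50 taken as concentration giving 50% growth inhibition.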

A549 [1] = assay: Antiinflammatory activity in human A549 cells assessed as inhibition of ICAM1 induction pretreated for 1 hr before IL1alpha challenge and incubated for 6 hrs in presence of IL1alpha; format: functional, cell-based
In short: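 A549 cells (human lung carcinoma, used as endothelial model) exposed to a range of compound concentrations for 1 h, then IL-1α added and culture continued 6 h. ICAM-1 measured by primary and secondary antibodies plus enzyme substrate, absorbance at 415 nm. Triplicate cultures; IC50 reported.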

A549 [2] = assay: Cytotoxicity against human A549 cells after 24 hrs by MTT assay; format: functional, cell-based; conditions: A549, 24 h
In short: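 A549 cells incubated 24 h with serial dilutions of compound; viability (%) by MTT used to derive IC50. Triplicate cultures.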

[3] = Cytotoxicity against human Hep G2 by WST-8 assay; format: functional; conditions: HepG2; in short: as §1
[4] = Cytotoxicity against human WI38 cells by WST-8 assay; format: cell-based; conditions: WI-38; in short: as §1

## CO[C@H]1O[C@@]2(C)CC[C@@]13CC[C@]1(C)[C@H](CC[C@@H]4[C@@]5(C)CC[C@H](O)C(C)(C)[C@@H]5CC[C@]41C)[C@H]3[C@@H]2C
WI-38 VA13
  IC50: 11.7 µM
A549 [1]
  IC50: 80 µM
A549 [2]
  IC50: 76 µM
[3]
  IC50: 10.3 µM
[4]
  IC50: 11.8 µM

## C[C@H]1[C@H](C)CC[C@]2(O)CC[C@]3(C)C(=CC[C@@H]4[C@@]5(C)CC[C@H](O)C(C)(C)[C@@H]5CC[C@]43C)[C@H]12
WI-38 VA13
  IC50: 108 µM
A549 [1]
  IC50: > 316 µM
A549 [2]
  IC50: > 316 µM
[3]
  IC50: 21.1 µM
[4]
  IC50: 20.1 µM

## C[C@H]1[C@@H]2[C@H]3CC[C@@H]4[C@@]5(C)CC[C@H](O)C(C)(C)[C@@H]5CC[C@@]4(C)[C@]3(C)CC[C@@]23C=C[C@]1(C)OC3
WI-38 VA13
  IC50: 111 µM
A549 [1]
  IC50: > 316 µM
A549 [2]
  IC50: > 316 µM
[3]
  IC50: 155 µM
[4]
  IC50: 83.8 µM

## C[C@H]1[C@H](C)CC[C@]2(C=O)CC[C@]3(C)C(=CC[C@@H]4[C@@]5(C)CC[C@H](O)C(C)(C)[C@@H]5CC[C@]43C)[C@H]12
WI-38 VA13
  IC50: 85.4 µM
A549 [1]
  IC50: 158 µM
A549 [2]
  IC50: 205 µM
[3]
  IC50: 99 µM
[4]
  IC50: 94.7 µM
